Calls of active or inactive are those of the source. No cut-off for these calls is given here.
What was measured:
[1] = Antioxidant activity assessed as DPPH radical scavenging activity at 0.2 mM after 30 mins; format: physicochemical; settings: 0.5 h, 200 µM
[2] = Inhibition of soybean lipoxygenase assessed as reduction in conversion of sodium linoleate to 13-hydroperoxylinoleic acid up to 7 mins; parameters: species or system Glycine max
[3] = tested on: Rattus norvegicus; assay: Antiinflammatory activity in rat assessed as reduction of carrageenan-induced paw oedema at 0.15 mmol/kg, ip administered 5 mins before carrageenan challenge measured after 3.5 hrs; format: functional
Summary of the method: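 Rat carrageenan-induced paw oedema; compounds given ip at 0.15 mmol/kg body weight. Result expressed as percent inhibition of oedema relative to controls; mean of 6–8 animals; significance by Student's t test.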

[4] = tested on: Glycine max; assay: Competitive inhibition of soybean lipoxygenase 1 mM of sodium linoleate assessed as reduction of 13-hydroperoxylinoleic acid formation up to 7 mins
Summary of the method: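 Soybean lipoxygenase run with linoleic acid at 1 mM, above the saturating substrate concentration, under the same conditions as the standard inhibition assay, to test for competitive inhibition.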

[5] = tested on: Liver; assay: Antioxidant activity in rat hepatic microsomal membrane assessed as inhibition of ferrous ascorbate-induced lipid peroxidation after 45 mins by spectrophotometric analysis; format: functional, cell membranes
[6] = tested on: Rattus norvegicus; assay: Antidyslipidemic activity in rat Triton-WR1339-induced hyperlipidemic model assessed as reduction of plasma total cholesterol level at 0.15 mmol/kg, ip after 24 hrs; format: functional; parameters: scale not given: the % may be the effect or the level left
Summary of the method: (§1)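 Hyperlipidemia induced in rats by tyloxapol 200 mg/kg ip; compounds given ip at 150 μmol/kg. Serum total cholesterol, triglycerides and LDL-cholesterol compared with hyperlipidemic controls. Groups of six to eight rats; significance by Student's t test.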

[7] = tested on: Rattus norvegicus; assay: Antidyslipidemic activity in rat Triton-WR1339-induced hyperlipidemic model assessed as reduction of plasma triglyceride level at 0.15 mmol/kg, ip after 24 hrs; format: functional; parameters: scale not given: the % may be the effect or the level left; summary of the method: as §1
[8] = tested on: Rattus norvegicus; assay: Antidyslipidemic activity in rat Triton-WR1339-induced hyperlipidemic model assessed as reduction of plasma low density lipoprotein cholesterol level at 0.15 mmol/kg, ip after 24 hrs; format: functional; parameters: scale not given: the % may be the effect or the level left; summary of the method: as §1
[9] = tested on: Rattus norvegicus; assay: Antiinflammatory activity in rat assessed as reduction of carrageenan-induced paw oedema at 0.30 mmol/kg, ip administered 5 mins before carrageenan challenge measured after 3.5 hrs; format: functional

O=C(Cc1c[nH]c2ccccc12)OC/C=C/c1ccccc1
Activity [1]: Not Active | IC50 [2]: 116 µM | inhibition in vivo at 150 µmol/kg [3]: 33% | inhibition [4]: inactive | inhibition [5]: inactive

COc1ccc2c(c1)c(CC(=O)O)c(C)n2C(=O)c1ccc(Cl)cc1 [INDOMETHACIN]
inhibition in vivo at 150 µmol/kg [3]: 42%

Cc1cccc(Nc2ccccc2C(=O)O)c1C [MEFENAMIC ACID]
inhibition in vivo at 150 µmol/kg [3]: 44%

O=C(OC/C=C/c1ccccc1)c1ccccc1Nc1cccc(C(F)(F)F)c1
Activity [1]: Not Active | IC50 [2]: 9 µM | inhibition in vivo at 150 µmol/kg [3]: 48% | inhibition [4]: inactive | Activity [6]: 48.4% | Activity [7]: 50.1% | Activity [8]: 65.1% | inhibition [5]: inactive

CC(C)Cc1ccc(C(C)C(=O)O)cc1 (stereo unspecified) [IBUPROFEN]
inhibition in vivo at 150 µmol/kg [3]: 36%

O=C(O)c1ccccc1Nc1cccc(C(F)(F)F)c1 [FLUFENAMIC ACID]
inhibition in vivo at 150 µmol/kg [3]: 19%

OC/C=C/c1ccccc1 [CINNAMIC ALCOHOL]
IC50 [2]: 250 µM | inhibition in vivo at 150 µmol/kg [3]: 13%

O=C(CCCCC1CCSS1)OC/C=C/c1ccccc1 (stereo unspecified)
Activity [1]: Not Active | IC50 [2]: 11.3 µM | inhibition in vivo at 150 µmol/kg [3]: 48% | inhibition in vivo at 300 µmol/kg [9]: 57% | inhibition [4]: inactive | inhibition [5]: inactive

CC(C(=O)OC/C=C/c1ccccc1)c1cccc(C(=O)c2ccccc2)c1 (stereo unspecified)
Activity [1]: Not Active | IC50 [2]: 22.5 µM | inhibition in vivo at 150 µmol/kg [3]: 55% | inhibition [4]: inactive | inhibition [5]: inactive

CC(C)Cc1ccc(C(C)C(=O)OC/C=C/c2ccccc2)cc1 (stereo unspecified)
Activity [1]: Not Active | IC50 [2]: 6.7 µM | inhibition in vivo at 150 µmol/kg [3]: 46% | inhibition in vivo at 300 µmol/kg [9]: 68% | inhibition [4]: inactive | Activity [6]: 53.3% | Activity [7]: 77.5% | Activity [8]: 75% | inhibition [5]: inactive

Cc1c(Cl)cccc1Nc1ccccc1C(=O)O [TOLFENAMIC ACID]
inhibition in vivo at 150 µmol/kg [3]: 24%

O=C(Cc1ccccc1Nc1c(Cl)cccc1Cl)OC/C=C/c1ccccc1
Activity [1]: Not Active | IC50 [2]: 78 µM | inhibition in vivo at 150 µmol/kg [3]: 53% | inhibition [4]: inactive | Activity [6]: 78.4% | Activity [7]: 71.6% | Activity [8]: 76.8% | inhibition [5]: inactive

Cc1cccc(Nc2ccccc2C(=O)OC/C=C/c2ccccc2)c1C
Activity [1]: Not Active | IC50 [2]: 38 µM | inhibition in vivo at 150 µmol/kg [3]: 62% | inhibition [4]: inactive | inhibition [5]: inactive

O=C(O)Cc1ccccc1Nc1c(Cl)cccc1Cl [DICLOFENAC]
inhibition in vivo at 150 µmol/kg [3]: 37%

Cc1c(Cl)cccc1Nc1ccccc1C(=O)OC/C=C/c1ccccc1
Activity [1]: Not Active | IC50 [2]: 9.6 µM | inhibition in vivo at 150 µmol/kg [3]: 42% | inhibition [4]: inactive | inhibition [5]: inactive

COc1ccc2cc([C@H](C)C(=O)OC/C=C/c3ccccc3)ccc2c1
Activity [1]: Not Active | IC50 [2]: 40.5 µM | inhibition in vivo at 150 µmol/kg [3]: 60% | inhibition [4]: inactive | inhibition [5]: inactive

COc1ccc2cc([C@H](C)C(=O)O)ccc2c1 [NAPROXEN]
inhibition in vivo at 150 µmol/kg [3]: 11%

COc1ccc2c(c1)c(CC(=O)OC/C=C/c1ccccc1)c(C)n2C(=O)c1ccc(Cl)cc1
Activity [1]: Not Active | IC50 [2]: 9 µM | inhibition in vivo at 150 µmol/kg [3]: 56% | inhibition [4]: inactive | inhibition [5]: inactive

CC(Cc1ccc(O)c(O)c1)C(C)Cc1ccc(O)c(O)c1 (stereo unspecified) [NORDIHYDROGUAIARETIC ACID]
IC50 [2]: 1.3 µM
